{"data": "Measured values gathered from unrelated publications", "target": "Serine/threonine-protein kinase LATS1 (LATS1, Homo sapiens, UniProt O95835)", "Sequence (O95835 1-1130, as in one of the studies)": "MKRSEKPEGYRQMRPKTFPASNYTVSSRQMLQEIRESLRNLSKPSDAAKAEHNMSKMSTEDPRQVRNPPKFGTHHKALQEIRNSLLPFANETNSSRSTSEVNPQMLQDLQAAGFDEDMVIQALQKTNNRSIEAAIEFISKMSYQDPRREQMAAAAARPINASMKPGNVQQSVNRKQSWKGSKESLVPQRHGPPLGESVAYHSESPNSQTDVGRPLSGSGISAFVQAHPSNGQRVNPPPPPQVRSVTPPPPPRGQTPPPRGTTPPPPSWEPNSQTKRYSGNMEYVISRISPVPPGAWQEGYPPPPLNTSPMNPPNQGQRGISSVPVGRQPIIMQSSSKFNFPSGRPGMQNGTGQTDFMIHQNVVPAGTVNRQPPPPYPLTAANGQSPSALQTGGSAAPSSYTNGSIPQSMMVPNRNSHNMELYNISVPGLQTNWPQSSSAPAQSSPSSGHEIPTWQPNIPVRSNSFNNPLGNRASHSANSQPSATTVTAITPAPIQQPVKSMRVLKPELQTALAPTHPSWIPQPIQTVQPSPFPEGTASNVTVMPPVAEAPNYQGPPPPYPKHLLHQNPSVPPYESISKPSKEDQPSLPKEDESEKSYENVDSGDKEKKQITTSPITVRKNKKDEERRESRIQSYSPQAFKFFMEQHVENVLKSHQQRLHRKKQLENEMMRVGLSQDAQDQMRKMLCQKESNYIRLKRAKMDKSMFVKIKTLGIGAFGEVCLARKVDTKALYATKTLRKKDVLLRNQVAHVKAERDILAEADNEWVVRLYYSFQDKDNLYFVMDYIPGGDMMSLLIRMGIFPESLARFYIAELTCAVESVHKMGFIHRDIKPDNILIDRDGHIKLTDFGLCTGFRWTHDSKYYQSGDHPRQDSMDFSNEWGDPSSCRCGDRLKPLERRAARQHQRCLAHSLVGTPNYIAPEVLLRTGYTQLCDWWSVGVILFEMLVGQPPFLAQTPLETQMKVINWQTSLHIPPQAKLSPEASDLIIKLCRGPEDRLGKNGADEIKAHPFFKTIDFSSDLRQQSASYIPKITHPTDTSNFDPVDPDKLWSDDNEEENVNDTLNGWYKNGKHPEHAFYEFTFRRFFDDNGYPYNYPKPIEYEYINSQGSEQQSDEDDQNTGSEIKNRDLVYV", "note": "Compare with care: the assays were run in different laboratories."}
{"Compound": "O=C(NCCCC1CCCCC1)c1ccc(CNC(=O)c2cnn(-c3ccccc3)c2C(F)(F)F)cc1", "assay": "cell-free assay, competition with immobilised ligand", "setting": "0.1 µM", "remaining binding": "100%"}
{"Compound": "O=C(NCCCN1CCOCC1)c1ccc(Nc2ncc(Cl)c(-c3ccc(Cl)s3)n2)cc1", "assay": "binding, competition with immobilised ligand", "setting": "1 µM", "remaining binding": "42%"}
{"Compound": "COc1ncc2cc3ccccc3nc2c1C#N", "assay": "cell-free assay, competition with immobilised ligand", "setting": "5 µM", "remaining binding": "93%"}
{"Compound": "CCCCN(CCCC)C(=O)CN1C[C@@H](c2cc(OC)c3c(c2)OCO3)[C@H](C(=O)O)[C@H]1CC(C)(C)CCC", "assay": "cell-free assay, competition with immobilised ligand", "setting": "1 µM", "remaining binding": "75.2%"}
{"Compound": "CN(C)c1nccc(-c2cnn3ncccc23)n1", "assay": "binding", "setting": "1 µM", "remaining binding": "100%"}
{"Compound": "O=C(NCCCN1CCOCC1)c1ccc(Nc2nccc(-c3cc4ccccc4s3)n2)cc1", "assay": "binding, competition with immobilised ligand", "setting": "1 µM", "remaining binding": "100%"}
{"Compound": "Cc1cc(NC(=O)c2cccc(S(F)(F)(F)(F)F)c2)cc(-n2ccn3nc(-c4cccnc4)cc23)c1", "assay": "cell-free assay, competition with immobilised ligand", "setting": "1 µM", "remaining binding": "100%"}
{"Compound": "O=C(Nc1c[nH]nc1C(=O)NC1CCNCC1)c1cc(F)cc(F)c1", "assay": "binding, competition with immobilised ligand", "setting": "1 µM", "remaining binding": "100%"}
{"Compound": "C[C@H]1CCN(c2nccc(-c3cnn4ncccc34)n2)C1", "assay": "binding", "setting": "1 µM", "remaining binding": "100%"}
{"Compound": "FC(F)(F)Oc1cccc(-c2cnc3ccc(-c4ccncc4)nn23)c1", "assay": "cell-free assay, competition with immobilised ligand", "setting": "5 µM", "remaining binding": "100%"}
{"Compound": "CN(CCCC(F)(F)F)c1nccc(-c2cnn3ncccc23)n1", "assay": "binding", "setting": "1 µM", "remaining binding": "78%"}
{"Compound": "N#Cc1ccc(Nc2ccc3[nH]c(=O)[nH]c3c2)c(Cl)c1", "assay": "cell-free assay, competition with immobilised ligand", "setting": "1 µM", "remaining binding": "76%"}
{"Compound": "CNC(=O)[C@@H]1CC[C@@H](n2c(-c3ccc4cnccc4c3)nc3ccc(C(=O)NCc4cccc(C(N)=O)c4)cc32)C1", "assay": "binding, competition with immobilised ligand", "setting": "1 µM", "remaining binding": "100%"}
{"Compound": "CN(c1nccc(-c2cnn3ncccc23)n1)C1CC1", "assay": "binding", "setting": "1 µM", "remaining binding": "82%"}
{"Compound": "O=C(O)[C@@H]1[C@@H](Cn2nnc3ccccc3c2=O)CC[C@H]1C(=O)c1ccc(OCCC2CCOCC2)cc1", "assay": "cell-free assay, competition with immobilised ligand", "setting": "1 µM", "remaining binding": "90%"}
{"Compound": "N[C@H]1CCN(c2nccc(-c3cnn4ncccc34)n2)C1", "assay": "binding", "setting": "1 µM", "remaining binding": "100%"}
{"Compound": "O=C(Nc1ccc(Oc2ccc(F)cc2)cc1)N1CCc2ncccc2[C@H]1c1ccc(F)cc1", "assay": "cell-free assay, competition with immobilised ligand", "setting": "1 µM", "remaining binding": "86%"}
{"Compound": "COc1cnc(Nc2cccc(S(N)(=O)=O)c2)nc1N1CCN(c2ccccc2)C(=O)C1", "assay": "binding, competition with immobilised ligand", "setting": "1 µM", "remaining binding": "90%"}
{"Compound": "Cc1cnc(Nc2ccc(C(=O)N3CCC(N4CCCC4)CC3)cc2)nc1-c1cc2ccccc2s1", "assay": "binding, competition with immobilised ligand", "setting": "1 µM", "remaining binding": "89%"}
{"Compound": "CN(C)c1ncc(F)c(-c2cnn3ncccc23)n1", "assay": "binding", "setting": "1 µM", "remaining binding": "100%"}
